Assay outcomes (PubChem BioAssay)
T cruzi growth-1: blocks T. cruzi growth in NIH3T3 culture; T. cruzi beta-gal in NIH3T3, GalScreen luminescence, 90 h; inhibition, % at 8.34 µM; 77,000 tested, 5.9% active; AID 624255;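 active means mean inhibition above about 93%, with at least 55% of replicates each passing it, limit read from the data, passing the limit was not always enough; inconclusive means only one of those two conditions holds; inactive means neither condition holds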
KDM4C inh: inhibitors of human demethylase GASC-1 KDM4C | GST-KDM4C 2-372, H3K9me3 peptide, LANCE TR-FRET | inhibition, % at 12.5 µM | Q9H3R0 | 96,000 tested, 0.15% active;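 active means mean replicate inhibition above about 25%, with at least 55% of replicates also reaching it, limit read from the data, passing the limit was not always enough; inconclusive means only one of those two conditions met; inactive means neither condition met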
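Assay system: GST-GASC-1 enzyme fragment 2-372 | Amount: 10 nM enzyme | Medium: HEPES buffer, pH 7.5, plus ascorbate | Reagent: H3K9me3 peptide substrate, Fe(II), 2-oxoglutarate | Doses: Single-point compound screen | Incubation: 30 min demethylation and 1 h detection at room temperature | Measured by: LANCE TR-FRET, excitation 340 nm, emissions 618 and 671 nm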
Pf Dd2 growth: P. falciparum Dd2 growth inhibition. SYBR Green, 72 h; hits give low values. 94,000 tested, 2.3% active. activity change, % at 10 µM; in the data active means activity change below about -80%; inconclusive means no clear call, values can overlap the other calls
IDH1 R132H inh: blocks human IDH1 R132H reductase activity; O75874; diaphorase/resazurin fluorescence, 60 min; inhibition, % at 10 µM; 70,000 tested, 0.18% active; AID 624101; in the data active means inhibition above about 34%; inconclusive means no clear call, values can overlap the other calls; inactive means below about 11%;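 further: 0% = DMSO and 100% = no enzyme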
Target sequence (O75874 whole entry R132H): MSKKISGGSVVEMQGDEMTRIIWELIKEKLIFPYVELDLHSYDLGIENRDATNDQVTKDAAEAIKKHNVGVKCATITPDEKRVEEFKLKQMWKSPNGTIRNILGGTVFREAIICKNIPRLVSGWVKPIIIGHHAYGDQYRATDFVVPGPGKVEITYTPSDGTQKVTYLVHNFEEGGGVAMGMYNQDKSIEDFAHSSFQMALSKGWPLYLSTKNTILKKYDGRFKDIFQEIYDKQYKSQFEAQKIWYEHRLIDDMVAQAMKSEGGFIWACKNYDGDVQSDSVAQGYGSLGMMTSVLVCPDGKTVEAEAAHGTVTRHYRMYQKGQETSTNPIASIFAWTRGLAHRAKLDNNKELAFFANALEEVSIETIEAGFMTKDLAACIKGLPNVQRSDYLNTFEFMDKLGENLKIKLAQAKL
T cruzi growth-2: Trypanosoma cruzi proliferation inhibition. inhibition, % at 8.35 µM. shares compounds with T cruzi growth-1. T. cruzi beta-gal in NIH3T3, GalScreen luminescence, 90 h. 5,600 tested, 72% active. AID 651739;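 active means mean replicate inhibition above about 95% and at least 55% of replicates individually reaching it, limit read from the data; inconclusive means only one of the two criteria is met; inactive means neither criterion is met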
T cruzi growth-3: blocks T. cruzi growth in NIH3T3 host cells; 5,600 tested, 21% active; AID 651740; inhibition, % at 2.09 µM; T. cruzi beta-gal in NIH3T3, GalScreen luminescence, 90 h; shares compounds with T cruzi growth-1;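 active means mean inhibition above about 95%, with at least 55% of replicates also reaching it, limit read from the data; inconclusive means meets just one of the two conditions; inactive means meets neither condition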;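 further: plate controls were neutral control median for no effect and positive control median for full effect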
3T3 cytotox: cytotoxicity in mouse NIH/3T3 fibroblasts; shares compounds with T cruzi growth-1; NIH/3T3 viability, CellTiter-Glo ATP luminescence, 90 h; cytotoxicity (signal decrease), % at 8.35 µM; 5,600 tested, 14% active;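 active means mean signal decrease across replicates above about 35% based on untreated-well scatter, with enough replicates individually passing, limit read from the data; inconclusive means no rule stated though some were filed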;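 further: 0% = median of neutral control wells and 100% = median of positive control wells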
NIH3T3 tox 2: cytotoxicity in mouse NIH/3T3 fibroblasts. shares compounds with T cruzi growth-1. NIH/3T3 viability, CellTiter-Glo ATP luminescence, 90 h. inhibition, % at 24.9 µM. 5,600 tested, 56% active;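 active means mean loss of cell viability signal at or above a set limit, and enough replicates individually reaching it; inconclusive means meets only the mean limit or only the replicate share; inactive means meets neither condition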;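 further: 0% = median of neutral control wells and 100% = median of positive control wells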
Starred values were filed as active, the others as inactive; ? = inconclusive; . = not tested or not shown. Only some compounds are listed: those with a hit (about 5.8% of all), similar ones and a draw of the others.

SMILES	T cruzi growth-1	KDM4C inh	Pf Dd2 growth	IDH1 R132H inh	T cruzi growth-2	T cruzi growth-3	3T3 cytotox	NIH3T3 tox 2
CC1C=NC(S(=O)(=O)N2CC[C@@H]3[C@@H](CO)N(C)c4ccc(-c5ccccc5)cc4[C@@H]32)=N1 (stereo not given in full)	92.1	0.5	13.5	.	.	.	.	.
CCn1c(SCC(=O)Nc2ccc(C)cc2)nnc1-c1ccc(N)cc1	.	.	.	-0.3	.	.	.	.
C[C@H](CO)N1C[C@H](C)[C@H](CN(C)S(=O)(=O)c2cccs2)Oc2ncc(-c3cccc(C(F)(F)F)c3)cc2C1=O	106.3*	0.3	-0.6	9.8	102.6*	45.2	29.8	26.7*
Cc1ccccc1S(=O)(=O)N1CC[C@@H]2[C@H]1c1cc(-c3ccc(C#N)cc3)ccc1N[C@@H]2CO	101.2*	1.6	8.9	.	103.6*	44.7	15.6	42.4*
COc1ccc2c3c(n(C)c2c1)[C@H](CO)N(C(=O)Nc1ccc(F)cc1)CC31CN(C(=O)NC(C)C)C1	.	.	34.0	.	.	.	.	.
O=C(Nc1ccc(F)cc1)N1CCCCN2[C@H](CO)[C@@H](c3ccc(-c4ccccc4F)cc3)[C@@H]2C1	112.2*	.	-31.1	.	100.6*	104.0*	32.2	104.3*
COc1ccccc1C#Cc1ccc2c(c1)O[C@@H](CN(C)Cc1ccncc1)[C@H](C)CN([C@H](C)CO)S2(=O)=O	121.4*	1.0	?	0.2	96.3*	97.0*	82.6*	105.1*
CC(C)CC#Cc1ccc([C@@H]2[C@@H](CO)N3CCCCN(C(=O)Nc4ccccc4)C[C@H]23)cc1	?	-0.4	-31.1	.	94.3	84.5	59.2*	106.4*
CC(C)NC(=O)N(C)C[C@@H]1Oc2ncc(C#Cc3ccccc3F)cc2C(=O)N([C@@H](C)CO)C[C@H]1C	101.7*	0.5	-50.2	.	81.4	48.1	31.7	61.4*
O=C(C[C@@H]1CC[C@@H]2[C@H](COC[C@@H](O)CN2S(=O)(=O)c2ccccc2)O1)NCc1ccc(-c2ccccc2)cc1	105.3*	-8.2	-90.5*	.	105.1*	42.7	-1.2	13.3
COc1ccc(S(=O)(=O)Nc2ccc3c(c2)CC(=O)N([C@@H](C)CO)C[C@@H](C)[C@H](CN(C)Cc2ccc4c(c2)OCO4)O3)cc1	113.3*	0.0	-22.6	-0.1	108.8*	85.4	18.7	23.2
C[C@@H]1CN([C@H](C)CO)S(=O)(=O)c2ccc(C#Cc3ccccn3)cc2O[C@H]1CN(C)Cc1cccc(F)c1	121.2*	-10.6	-28.0	0.9	103.0*	85.9	?	80.8*
Cc1ccccc1S(=O)(=O)N1CC(=O)N2[C@H](CO)[C@@H](c3ccc(C#Cc4ccccc4)cc3)[C@@H]2C1	.	-0.5	-51.1	.	.	.	.	.
C[C@@H]1CN([C@@H](C)CO)S(=O)(=O)c2ccc(C#Cc3ccccc3)cc2O[C@@H]1CN(C)C(=O)Nc1ccc2c(c1)OCO2	130.7*	9.3	?	-0.6	106.9*	?	19.6	30.0*
OC[C@H]1[C@@H](c2ccc(C#Cc3ccccc3)cc2)[C@H]2CN(CC3CCOCC3)CCCCN21	93.9	-1.0	-16.1	.	.	.	.	.
C[C@H](CO)N1C[C@H](C)[C@H](CN(C)C(=O)c2cnccn2)Oc2ncc(-c3cccc(C#N)c3)cc2C1=O	.	6.7	-19.3	-0.2	.	.	.	.
CO[C@@H]1CN(C)C(=O)c2ccc(NC(=O)C3CCCC3)cc2OC[C@@H](C)N(CCC(F)(F)F)C[C@@H]1C	-12.9	-0.8	-26.5	0.5	.	.	.	.
C[C@@H]1CCCCO[C@@H](CN(C)C(=O)Nc2cccc3ccccc23)[C@H](C)CN([C@H](C)CO)C(=O)c2cc(NC(=O)Nc3ccccc3)ccc2O1	85.4	-0.9	-46.8	.	.	.	.	.
CC(=O)N1CCCCN2[C@@H](CO)[C@@H](c3ccc(C#Cc4ccccc4F)cc3)[C@@H]2C1	60.2	-0.9	18.7	.	.	.	.	.
CC(C)(C)[S@](=O)N1Cc2cc(C(=O)NCc3ccccc3F)nc(-c3cccc(-c4ccncc4)c3)c2[C@@H]1CCO	99.2*	-1.3	-77.3	-0.1	102.5*	90.5	19.9	103.2*
C[C@H]1CN([C@@H](C)CO)C(=O)Cc2cc(NC(=O)C3CCCCC3)ccc2O[C@@H]1CN(C)Cc1ccc2c(c1)OCO2	98.5*	1.7	-45.8	0.8	95.7*	33.1	-19.4	14.0
C[C@H](CO)N1C[C@H](C)[C@H](CN(C)C(=O)Nc2ccccc2)Oc2c(NC(=O)Nc3ccc(F)cc3)cccc2C1=O	18.9	1.2	-2.3	.	.	.	.	.
OC[C@@H]1[C@@H](c2ccc(/C=C/c3ccccc3)cc2)[C@H]2CN(Cc3ccncc3)CCCCN12	96.6*	4.0	-60.7	.	104.6*	51.4	46.5*	101.7*
CN(C)C(=O)c1ccc(-c2ccc([C@@H]3[C@H](CO)N4CCCCN(C(=O)C5CCC5)C[C@@H]34)cc2)cc1	105.9*	.	12.2	.	103.0*	?	16.3	13.5
CC(C)CC#Cc1cnc2c(c1)C(=O)N([C@H](C)CO)C[C@@H](C)[C@@H](CN(C)S(=O)(=O)c1ccccc1)O2	83.3	0.9	-22.7	0.8	.	.	.	.
SMILES	T cruzi growth-1	KDM4C inh	Pf Dd2 growth	IDH1 R132H inh	T cruzi growth-2	T cruzi growth-3	3T3 cytotox	NIH3T3 tox 2
C[C@@H]1CN([C@@H](C)CO)S(=O)(=O)c2ccc(C3=CCCCC3)cc2O[C@@H]1CN(C)C(=O)C1CCCCC1	119.2*	8.6	12.4	.	104.6*	93.1	33.5	105.9*
C[C@H](CO)N1C[C@H](C)[C@H](CN(C)Cc2ccc3c(c2)OCO3)Oc2ccc(NC(=O)Nc3cccc4ccccc34)cc2C1=O	105.4*	-0.5	6.5	0.0	?	103.6*	31.9	66.8*
C[C@@H]1CN([C@@H](C)CO)S(=O)(=O)c2ccc(-c3ccc(F)cc3)cc2O[C@@H]1CN(C)Cc1cccc(F)c1	51.7	0.1	-21.8	-1.2	.	.	.	.
C[C@@H](O)C#Cc1ccc([C@H]2[C@H]3CN(S(=O)(=O)Cc4ccccc4)CCCCN3[C@H]2CO)cc1	43.9	0.4	-8.8	.	.	.	.	.
COc1cccc(NC(=O)N(C)C[C@@H]2Oc3cc(C#Cc4ccncc4)ccc3S(=O)(=O)N([C@H](C)CO)C[C@H]2C)c1	-55.0	0.7	-55.0	.	.	.	.	.
COCC(=O)N1CC[C@@H]2[C@H]1c1cc(-c3cccc(F)c3)ccc1N(C)[C@H]2CO	101.9*	0.7	24.9	.	106.8*	77.2	-4.6	3.8
O=C(CSc1nnnn1-c1ccccc1)Nc1ccc(Br)cc1F	.	.	.	0.8	.	.	.	.
C[C@@H]1CN([C@H](C)CO)C(=O)c2cccc(NC(=O)Nc3ccc(C(F)(F)F)cc3)c2O[C@@H]1CN(C)Cc1ccc(Oc2ccccc2)cc1	119.6*	-0.3	-33.4	.	97.0*	98.2*	29.0	104.0*
